From ChEMBL document CHEMBL4715736, “Identification of anticancer agents based on the thieno[2,3-b]pyridine and 1H-pyrazole molecular scaffolds” (2016)

Legend:
Assay type in all cases: functional
A498 = assay: Growth inhibition of human A498 cells incubated for 48 hrs by sulforhodamine B assay; conditions: for CC50: read-out: LC50 (the source's name)
In short: (§1)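 NCI Developmental Therapeutics Program NCI60 panel. Compounds that were active in the 10 µM one-dose screen went on to dose–response testing. Growth at each concentration is expressed relative to untreated control (100%). GI50 (concentration giving 50% of maximal inhibition of proliferation) and TGI (concentration giving total growth inhibition) were derived from the curves.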

HOP-92 = assay: Growth inhibition of human HOP-92 cells incubated for 48 hrs by sulforhodamine B assay
In short: (§2)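 NCI60 panel at the NCI Developmental Therapeutics Program. Only compounds active in the 10 µM screen went to dose-response testing. GI50, the concentration giving 50% of maximal inhibition of proliferation, and TGI, the concentration giving total growth inhibition, were derived from the dose-response curves.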

COLO 205 = assay: Growth inhibition of human COLO 205 cells assessed as cell growth at 0.01 uM incubated for 48 hrs by sulforhodamine B assay relative to control; conditions: read-out: Activity; in short: as §1
SF-295 [1] = assay: Growth inhibition of human SF-295 cells assessed as cell growth at 0.1 uM incubated for 48 hrs by sulforhodamine B assay relative to control; conditions: read-out: Activity
MOLT-4 = assay: Growth inhibition of human MOLT-4 cells incubated for 48 hrs by sulforhodamine B assay; conditions: for CC50: read-out: LC50 (the source's name); in short: as §2
UO-31 [2] = assay: Growth inhibition of human UO-31 cells assessed as cell growth at 100 uM incubated for 48 hrs by sulforhodamine B assay relative to control; conditions: read-out: Activity
UO-31 [3] = assay: Growth inhibition of human UO-31 cells assessed as cell growth at 0.1 uM incubated for 48 hrs by sulforhodamine B assay relative to control; conditions: read-out: Activity
ACHN = assay: Growth inhibition of human ACHN cells assessed as cell growth at 100 uM incubated for 48 hrs by sulforhodamine B assay relative to control; conditions: read-out: Activity
M14 = assay: Growth inhibition of human M14 cells assessed as cell growth at 100 uM incubated for 48 hrs by sulforhodamine B assay relative to control; conditions: read-out: Activity
NCI-H23 [4] = assay: Growth inhibition of human NCI-H23 cells assessed as cell growth at 0.1 uM incubated for 48 hrs by sulforhodamine B assay relative to control; conditions: read-out: Activity
SF-295 [5] = assay: Growth inhibition of human SF-295 cells assessed as cell growth at 100 uM incubated for 48 hrs by sulforhodamine B assay relative to control; conditions: read-out: Activity
NCI/ADR-RES = assay: Growth inhibition of human NCI/ADR-RES cells incubated for 48 hrs by sulforhodamine B assay; conditions: for CC50: read-out: LC50 (the source's name); in short: as §2
NCI-H460 [6] = assay: Growth inhibition of human NCI-H460 cells assessed as cell growth at 1 uM incubated for 48 hrs by sulforhodamine B assay relative to control; conditions: read-out: Activity
NCI-H226 [7] = assay: Growth inhibition of human NCI-H226 cells assessed as cell growth at 1 uM incubated for 48 hrs by sulforhodamine B assay relative to control; conditions: read-out: Activity
MDA-MB-435 = assay: Growth inhibition of human MDA-MB-435 cells incubated for 48 hrs by sulforhodamine B assay; conditions: for CC50: read-out: LC50 (the source's name); in short: as §2
OVCAR-3 = assay: Growth inhibition of human OVCAR-3 cells assessed as cell growth at 0.1 uM incubated for 48 hrs by sulforhodamine B assay relative to control; conditions: read-out: Activity
SR = assay: Growth inhibition of human SR cells assessed as cell growth at 0.01 uM incubated for 48 hrs by sulforhodamine B assay relative to control; conditions: read-out: Activity
NCI-H23 [8] = assay: Growth inhibition of human NCI-H23 cells assessed as cell growth at 0.01 uM incubated for 48 hrs by sulforhodamine B assay relative to control; conditions: read-out: Activity
NCI-H460 [9] = assay: Growth inhibition of human NCI-H460 cells assessed as cell growth at 0.01 uM incubated for 48 hrs by sulforhodamine B assay relative to control; conditions: read-out: Activity
SNB-75 = assay: Growth inhibition of human SNB-75 cells assessed as cell growth at 100 uM incubated for 48 hrs by sulforhodamine B assay relative to control; conditions: read-out: Activity
MDA-MB-468 = assay: Growth inhibition of human MDA-MB-468 cells assessed as cell growth at 0.01 uM incubated for 48 hrs by sulforhodamine B assay relative to control; conditions: read-out: Activity
SNB-19 = assay: Growth inhibition of human SNB-19 cells assessed as cell growth at 1 uM incubated for 48 hrs by sulforhodamine B assay relative to control; conditions: read-out: Activity
SK-MEL-28 = assay: Growth inhibition of human SK-MEL-28 cells assessed as cell growth at 100 uM incubated for 48 hrs by sulforhodamine B assay relative to control; conditions: read-out: Activity
SF-268 = assay: Growth inhibition of human SF-268 cells assessed as cell growth at 0.1 uM incubated for 48 hrs by sulforhodamine B assay relative to control; conditions: read-out: Activity
HCT-116 = assay: Growth inhibition of human HCT-116 cells incubated for 48 hrs by sulforhodamine B assay; in short: as §2
OVCAR-5 = assay: Growth inhibition of human OVCAR-5 cells assessed as cell growth at 0.01 uM incubated for 48 hrs by sulforhodamine B assay relative to control; conditions: read-out: Activity
HCC 2998 [10] = assay: Growth inhibition of human HCC 2998 cells assessed as cell growth at 0.01 uM incubated for 48 hrs by sulforhodamine B assay relative to control; conditions: read-out: Activity; in short: as §1
NCI-H226 [11] = assay: Growth inhibition of human NCI-H226 cells assessed as cell growth at 100 uM incubated for 48 hrs by sulforhodamine B assay relative to control; conditions: read-out: Activity
HCC 2998 [12] = assay: Growth inhibition of human HCC 2998 cells assessed as cell growth at 0.1 uM incubated for 48 hrs by sulforhodamine B assay relative to control; conditions: read-out: Activity; in short: as §1
SW-620 = assay: Growth inhibition of human SW-620 cells assessed as cell growth at 0.1 uM incubated for 48 hrs by sulforhodamine B assay relative to control; conditions: read-out: Activity
K562 = assay: Growth inhibition of human K562 cells assessed as cell growth at 100 uM incubated for 48 hrs by sulforhodamine B assay relative to control; conditions: read-out: Activity
NCI-H522 = assay: Growth inhibition of human NCI-H522 cells incubated for 48 hrs by sulforhodamine B assay; in short: as §2
BT-549 = assay: Growth inhibition of human BT-549 cells assessed as cell growth at 0.1 uM incubated for 48 hrs by sulforhodamine B assay relative to control; conditions: read-out: Activity
SK-MEL-2 = assay: Growth inhibition of human SK-MEL-2 cells assessed as cell growth at 1 uM incubated for 48 hrs by sulforhodamine B assay relative to control; conditions: read-out: Activity
HT-29 [13] = assay: Growth inhibition of human HT-29 cells assessed as cell growth at 1 uM incubated for 48 hrs by sulforhodamine B assay relative to control; conditions: read-out: Activity
HT-29 [14] = assay: Growth inhibition of human HT-29 cells incubated for 48 hrs by sulforhodamine B assay; in short: as §2

CCc1cccc(C)c1NC(=O)c1sc2nc3c(cc2c1N)C(=O)CCC3
GI50 (A498): 178 nM | TGI (A498): 665 nM | CC50 (A498): > 100000 nM | GI50 (HOP-92): 446 nM | LC50 (concentration killing 50% of the starting cells) (HOP-92): > 100000 nM | TGI (HOP-92): 70000 nM | growth at 0.01 µM (COLO 205): 96% | growth at 0.1 µM (SF-295 [1]): 85% | GI50 (MOLT-4): 2420 nM | TGI (MOLT-4): ≥ 100000 nM | CC50 (MOLT-4): > 100000 nM | growth at 100 µM (UO-31 [2]): 12% | growth at 0.1 µM (UO-31 [3]): 82% | growth at 100 µM (ACHN): 5% | growth at 100 µM (M14): -17% | growth at 0.1 µM (NCI-H23 [4]): 100% | growth at 100 µM (SF-295 [5]): 1% | GI50 (NCI/ADR-RES): 558 nM | CC50 (NCI/ADR-RES): > 100000 nM | growth at 1 µM (NCI-H460 [6]): 9% | growth at 1 µM (NCI-H226 [7]): 67% | GI50 (MDA-MB-435): 148 nM | CC50 (MDA-MB-435): > 100000 nM | growth at 0.1 µM (OVCAR-3): 104% | growth at 0.01 µM (SR): 96% | growth at 0.01 µM (NCI-H23 [8]): 99% | growth at 0.01 µM (NCI-H460 [9]): 101% | growth at 100 µM (SNB-75): 29% | growth at 0.01 µM (MDA-MB-468): 91% | growth at 1 µM (SNB-19): 47% | growth at 100 µM (SK-MEL-28): 11% | growth at 0.1 µM (SF-268): 96% | GI50 (HCT-116): 471 nM | LC50 (concentration killing 50% of cells) (HCT-116): > 100000 nM | TGI (HCT-116): > 100000 nM | growth at 0.01 µM (OVCAR-5): 87% | growth at 0.01 µM (HCC 2998 [10]): 99% | growth at 100 µM (NCI-H226 [11]): 8% | growth at 0.1 µM (HCC 2998 [12]): 100% | growth at 0.1 µM (SW-620): 91% | growth at 100 µM (K562): -52%

CCc1ccccc1NC(=O)c1sc2nc3c(cc2c1N)C(=O)CCC3
GI50 (A498): 180 nM | TGI (A498): 4000 nM | CC50 (A498): > 100000 nM | LC50 (concentration killing 50% of the starting cells) (HOP-92): > 100000 nM | TGI (HOP-92): ≥ 100000 nM | growth at 0.01 µM (COLO 205): 102% | growth at 0.1 µM (SF-295 [1]): 76% | GI50 (MOLT-4): 529 nM | TGI (MOLT-4): > 100000 nM | CC50 (MOLT-4): > 100000 nM | growth at 100 µM (UO-31 [2]): 18% | growth at 0.1 µM (UO-31 [3]): 85% | growth at 100 µM (ACHN): 10% | GI50 (NCI-H522): 502 nM | LC50 (NCI-H522): > 100000 nM | TGI (NCI-H522): > 100000 nM | growth at 100 µM (M14): 7% | growth at 100 µM (SF-295 [5]): -2% | GI50 (NCI/ADR-RES): 367 nM | TGI (NCI/ADR-RES): 39200 nM | CC50 (NCI/ADR-RES): > 100000 nM | growth at 1 µM (NCI-H460 [6]): 9% | growth at 1 µM (NCI-H226 [7]): 63% | growth at 0.1 µM (BT-549): 101% | GI50 (MDA-MB-435): 46.4 nM | TGI (MDA-MB-435): 225 nM | CC50 (MDA-MB-435): > 100000 nM | growth at 0.1 µM (OVCAR-3): 100% | growth at 0.01 µM (SR): 100% | growth at 1 µM (SK-MEL-2): 31% | growth at 0.01 µM (NCI-H460 [9]): 100% | growth at 1 µM (HT-29 [13]): 13% | growth at 100 µM (SNB-75): -19% | growth at 0.01 µM (MDA-MB-468): 91% | growth at 1 µM (SNB-19): 45% | growth at 100 µM (SK-MEL-28): 11% | growth at 0.1 µM (SF-268): 93% | GI50 (HT-29 [14]): 372 nM | LC50 (HT-29 [14]): > 100000 nM | TGI (HT-29 [14]): 29500 nM | GI50 (HCT-116): 483 nM | LC50 (concentration killing 50% of cells) (HCT-116): > 100000 nM | TGI (HCT-116): > 100000 nM | growth at 0.01 µM (OVCAR-5): 84% | growth at 0.01 µM (HCC 2998 [10]): 100% | growth at 100 µM (NCI-H226 [11]): 18% | growth at 0.1 µM (HCC 2998 [12]): 96% | growth at 0.1 µM (SW-620): 83% | growth at 100 µM (K562): 13%
